In ChEMBL document CHEMBL5058577, “EUbOPEN Chemogenomics Library 2 (Multiplex)” (2022):

Tested on: Fibroblast
Experiment: Multiplex assay against human fibroblast
Type: toxicity, cell-based
Outline: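 Imaging took place on a CQ1 microscope at 37°C and 5% CO2 once compound had been added to live cells stained at seeding with Hoechst33342, BioTracker Green Microtubule Cytoskeleton Dye, MitoTracker Red and Annexin V Alexa Fluor 680. CellPathfinder machine-learning gating classed cells as Hoechst high-intensity objects or normal cells, classed normal cells as having healthy, pyknosed or fragmented nuclei, and classed pyknosed cells as mitotic or apoptotic. Tubulin, mitochondrial-mass and membrane-permeability phenotypes are per cents of the healthy-nucleus cells.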

[1] = 12 h, 1 µM, compound concentration 1 uM, replicate 1
[2] = 12 h, 1 µM, compound concentration 1 uM, replicate 2
[3] = 12 h, 10 µM, compound concentration 10 uM, replicate 1
[4] = 12 h, 10 µM, compound concentration 10 uM, replicate 2
[5] = 24 h, 1 µM, compound concentration 1 uM, replicate 1
[6] = 24 h, 1 µM, compound concentration 1 uM, replicate 2
[7] = 24 h, 10 µM, compound concentration 10 uM, replicate 1
[8] = 24 h, 10 µM, compound concentration 10 uM, replicate 2
[9] = 48 h, 1 µM, compound concentration 1 uM, replicate 1
[10] = 48 h, 1 µM, compound concentration 1 uM, replicate 2
[11] = 48 h, 10 µM, compound concentration 10 uM, replicate 1
[12] = 48 h, 10 µM, compound concentration 10 uM, replicate 2

Q: `Cc1ccc(OCC(O)C(C)NC(C)C)c2c1CCC2.Cl` (stereo unspecified) was tested. Which “Population Apoptotic (%)” value [1] did it give?
A: 36%

Q: What about the “Population Fragmented Nuclei (%)” value [1] of the same molecule?
A: 10%

Q: And the “Population Healthy Nuclei (%)” value [1]?
A: 68%

Q: What about the “Population Hoechst High Intensity Objects (%)” value [1] of the same molecule?
A: 0%

Q: What about the “Population Membrane Permeable-Phenotype (%)” value [1] of the same molecule?
A: 0%

Q: What about the “Population Mitochondria Different-Phenotype (%)” value [1] of the same molecule?
A: 3%

Q: What about the “Population Mitotic Cells (%)” value [1] of the same molecule?
A: 63%

Q: What about the “Population Normal (%)” value [1] of the same molecule?
A: 99%

Q: What about the “Population Pyknosed Nuclei (%)” value [1] of the same molecule?
A: 20%

Q: What about the “Population Tubulin-Different-Phenotype (%)” value [1] of the same molecule?
A: 26%

Q: What about the “Total Cell Count” value [1] of the same molecule?
A: 159

Q: What about the “Population Apoptotic (%)” value [2] of the same molecule?
A: 28%

Q: And the “Population Fragmented Nuclei (%)” value [2]?
A: 17%

Q: And the “Population Healthy Nuclei (%)” value [2]?
A: 55%

Q: What about the “Population Hoechst High Intensity Objects (%)” value [2] of the same molecule?
A: 9%

Q: What about the “Population Membrane Permeable-Phenotype (%)” value [2] of the same molecule?
A: 4%

Q: And the “Population Mitochondria Different-Phenotype (%)” value [2]?
A: 7%

Q: And the “Population Mitotic Cells (%)” value [2]?
A: 71%

Q: What about the “Population Normal (%)” value [2] of the same molecule?
A: 90%

Q: What about the “Population Pyknosed Nuclei (%)” value [2] of the same molecule?
A: 27%

Q: What about the “Population Tubulin-Different-Phenotype (%)” value [2] of the same molecule?
A: 50%

Q: And the “Total Cell Count” value [2]?
A: 210

Q: What about the “Population Apoptotic (%)” value [3] of the same molecule?
A: 47%

Q: What about the “Population Fragmented Nuclei (%)” value [3] of the same molecule?
A: 39%

Q: And the “Population Healthy Nuclei (%)” value [3]?
A: 47%

Q: And the “Population Hoechst High Intensity Objects (%)” value [3]?
A: 1%

Q: And the “Population Membrane Permeable-Phenotype (%)” value [3]?
A: 0%

Q: What about the “Population Mitochondria Different-Phenotype (%)” value [3] of the same molecule?
A: 12%

Q: What about the “Population Mitotic Cells (%)” value [3] of the same molecule?
A: 52%

Q: And the “Population Normal (%)” value [3]?
A: 98%

Q: What about the “Population Pyknosed Nuclei (%)” value [3] of the same molecule?
A: 12%

Q: And the “Population Tubulin-Different-Phenotype (%)” value [3]?
A: 52%

Q: What about the “Total Cell Count” value [3] of the same molecule?
A: 138

Q: What about the “Population Apoptotic (%)” value [4] of the same molecule?
A: 25%

Q: And the “Population Fragmented Nuclei (%)” value [4]?
A: 33%

Q: And the “Population Healthy Nuclei (%)” value [4]?
A: 50%

Q: And the “Population Hoechst High Intensity Objects (%)” value [4]?
A: 2%

Q: What about the “Population Membrane Permeable-Phenotype (%)” value [4] of the same molecule?
A: 7%

Q: And the “Population Mitochondria Different-Phenotype (%)” value [4]?
A: 17%

Q: And the “Population Mitotic Cells (%)” value [4]?
A: 74%

Q: And the “Population Normal (%)” value [4]?
A: 97%

Q: What about the “Population Pyknosed Nuclei (%)” value [4] of the same molecule?
A: 16%

Q: What about the “Population Tubulin-Different-Phenotype (%)” value [4] of the same molecule?
A: 54%

Q: And the “Total Cell Count” value [4]?
A: 168

Q: And the “Population Apoptotic (%)” value [5]?
A: 57%

Q: What about the “Population Fragmented Nuclei (%)” value [5] of the same molecule?
A: 11%

Q: And the “Population Healthy Nuclei (%)” value [5]?
A: 74%

Q: And the “Population Hoechst High Intensity Objects (%)” value [5]?
A: 0%

Q: And the “Population Membrane Permeable-Phenotype (%)” value [5]?
A: 4%

Q: What about the “Population Mitochondria Different-Phenotype (%)” value [5] of the same molecule?
A: 5%

Q: And the “Population Mitotic Cells (%)” value [5]?
A: 42%

Q: What about the “Population Normal (%)” value [5] of the same molecule?
A: 100%

Q: What about the “Population Pyknosed Nuclei (%)” value [5] of the same molecule?
A: 13%

Q: What about the “Population Tubulin-Different-Phenotype (%)” value [5] of the same molecule?
A: 30%

Q: What about the “Total Cell Count” value [5] of the same molecule?
A: 154

Q: And the “Population Apoptotic (%)” value [6]?
A: 20%

Q: And the “Population Fragmented Nuclei (%)” value [6]?
A: 27%

Q: And the “Population Healthy Nuclei (%)” value [6]?
A: 46%

Q: And the “Population Hoechst High Intensity Objects (%)” value [6]?
A: 15%

Q: And the “Population Membrane Permeable-Phenotype (%)” value [6]?
A: 1%

Q: What about the “Population Mitochondria Different-Phenotype (%)” value [6] of the same molecule?
A: 8%

Q: And the “Population Mitotic Cells (%)” value [6]?
A: 80%

Q: What about the “Population Normal (%)” value [6] of the same molecule?
A: 84%

Q: What about the “Population Pyknosed Nuclei (%)” value [6] of the same molecule?
A: 26%

Q: What about the “Population Tubulin-Different-Phenotype (%)” value [6] of the same molecule?
A: 52%

Q: What about the “Total Cell Count” value [6] of the same molecule?
A: 201

Q: And the “Population Apoptotic (%)” value [7]?
A: 35%

Q: What about the “Population Fragmented Nuclei (%)” value [7] of the same molecule?
A: 39%

Q: And the “Population Healthy Nuclei (%)” value [7]?
A: 49%

Q: What about the “Population Hoechst High Intensity Objects (%)” value [7] of the same molecule?
A: 1%

Q: And the “Population Membrane Permeable-Phenotype (%)” value [7]?
A: 1%

Q: And the “Population Mitochondria Different-Phenotype (%)” value [7]?
A: 13%

Q: What about the “Population Mitotic Cells (%)” value [7] of the same molecule?
A: 64%

Q: And the “Population Normal (%)” value [7]?
A: 98%

Q: What about the “Population Pyknosed Nuclei (%)” value [7] of the same molecule?
A: 11%

Q: And the “Population Tubulin-Different-Phenotype (%)” value [7]?
A: 63%

Q: What about the “Total Cell Count” value [7] of the same molecule?
A: 151

Q: And the “Population Apoptotic (%)” value [8]?
A: 36%

Q: And the “Population Fragmented Nuclei (%)” value [8]?
A: 35%

Q: And the “Population Healthy Nuclei (%)” value [8]?
A: 50%

Q: What about the “Population Hoechst High Intensity Objects (%)” value [8] of the same molecule?
A: 5%

Q: What about the “Population Membrane Permeable-Phenotype (%)” value [8] of the same molecule?
A: 4%

Q: And the “Population Mitochondria Different-Phenotype (%)” value [8]?
A: 14%

Q: And the “Population Mitotic Cells (%)” value [8]?
A: 63%

Q: What about the “Population Normal (%)” value [8] of the same molecule?
A: 94%

Q: What about the “Population Pyknosed Nuclei (%)” value [8] of the same molecule?
A: 13%

Q: And the “Population Tubulin-Different-Phenotype (%)” value [8]?
A: 65%

Q: And the “Total Cell Count” value [8]?
A: 168

Q: And the “Population Apoptotic (%)” value [9]?
A: 64%

Q: What about the “Population Fragmented Nuclei (%)” value [9] of the same molecule?
A: 16%

Q: What about the “Population Healthy Nuclei (%)” value [9] of the same molecule?
A: 71%

Q: And the “Population Hoechst High Intensity Objects (%)” value [9]?
A: 4%

Q: What about the “Population Membrane Permeable-Phenotype (%)” value [9] of the same molecule?
A: 0%

Q: And the “Population Mitochondria Different-Phenotype (%)” value [9]?
A: 1%

Q: And the “Population Mitotic Cells (%)” value [9]?
A: 35%

Q: What about the “Population Normal (%)” value [9] of the same molecule?
A: 95%

Q: And the “Population Pyknosed Nuclei (%)” value [9]?
A: 11%

Q: And the “Population Tubulin-Different-Phenotype (%)” value [9]?
A: 23%

Q: And the “Total Cell Count” value [9]?
A: 155

Q: What about the “Population Apoptotic (%)” value [10] of the same molecule?
A: 34%

Q: And the “Population Fragmented Nuclei (%)” value [10]?
A: 37%

Q: And the “Population Healthy Nuclei (%)” value [10]?
A: 42%

Q: And the “Population Hoechst High Intensity Objects (%)” value [10]?
A: 11%

Q: And the “Population Membrane Permeable-Phenotype (%)” value [10]?
A: 5%

Q: What about the “Population Mitochondria Different-Phenotype (%)” value [10] of the same molecule?
A: 8%

Q: What about the “Population Mitotic Cells (%)” value [10] of the same molecule?
A: 65%

Q: What about the “Population Normal (%)” value [10] of the same molecule?
A: 88%

Q: And the “Population Pyknosed Nuclei (%)” value [10]?
A: 20%

Q: What about the “Population Tubulin-Different-Phenotype (%)” value [10] of the same molecule?
A: 60%

Q: And the “Total Cell Count” value [10]?
A: 196

Q: And the “Population Apoptotic (%)” value [11]?
A: 71%

Q: What about the “Population Fragmented Nuclei (%)” value [11] of the same molecule?
A: 35%

Q: What about the “Population Healthy Nuclei (%)” value [11] of the same molecule?
A: 50%

Q: And the “Population Hoechst High Intensity Objects (%)” value [11]?
A: 1%

Q: And the “Population Membrane Permeable-Phenotype (%)” value [11]?
A: 0%

Q: And the “Population Mitochondria Different-Phenotype (%)” value [11]?
A: 9%

Q: What about the “Population Mitotic Cells (%)” value [11] of the same molecule?
A: 28%

Q: And the “Population Normal (%)” value [11]?
A: 98%

Q: And the “Population Pyknosed Nuclei (%)” value [11]?
A: 13%

Q: What about the “Population Tubulin-Different-Phenotype (%)” value [11] of the same molecule?
A: 68%

Q: What about the “Total Cell Count” value [11] of the same molecule?
A: 155

Q: What about the “Population Apoptotic (%)” value [12] of the same molecule?
A: 60%

Q: What about the “Population Fragmented Nuclei (%)” value [12] of the same molecule?
A: 39%

Q: What about the “Population Hoechst High Intensity Objects (%)” value [12] of the same molecule?
A: 7%

Q: And the “Population Membrane Permeable-Phenotype (%)” value [12]?
A: 5%

Q: What about the “Population Mitochondria Different-Phenotype (%)” value [12] of the same molecule?
A: 10%

Q: And the “Population Mitotic Cells (%)” value [12]?
A: 40%

Q: And the “Population Normal (%)” value [12]?
A: 92%

Q: And the “Population Pyknosed Nuclei (%)” value [12]?
A: 10%

Q: What about the “Population Tubulin-Different-Phenotype (%)” value [12] of the same molecule?
A: 63%

Q: What about the “Total Cell Count” value [12] of the same molecule?
A: 157
